Measured values from ChEMBL document CHEMBL1221342, “Synthesis and in vitro antitumor activity of new 4,5-dihydropyrazole derivatives” (Bioorg Med Chem, 2010).

Key:
[1] = system: NCI-H322M; assay: Growth inhibition of human NCI-H322M cells after 48 hrs by SRB assay; type: functional
Outline: (§1)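 NCI 60-cell-line screen. Cells grown in RPMI1640 with 5% fetal calf serum and 2 mM L-glutamine, with inoculum density set by cell line. Preincubated 24 h, then given compound in DMSO at 10^-4 to 10^-8 M (five 10-fold steps) for 48 h continuous exposure. Growth measured by SRB protein assay. GI50, TGI and LC50 reported as –log molar.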

[2] = system: SR; assay: Growth inhibition of human SR cells after 48 hrs by SRB assay; type: functional; outline: as §1
[3] = system: SNB-75; assay: Growth inhibition of human SNB75 cells after 48 hrs by SRB assay; type: functional; details: SNB-75, 48 h; outline: as §1
[4] = system: MDA-MB-435; assay: Growth inhibition of human MDA-MB-435 cells after 48 hrs by SRB assay; type: functional; details: MDA-MB-435, 48 h; outline: as §1
[5] = system: HOP-62; assay: Growth inhibition of human HOP62 cells after 48 hrs by SRB assay; type: functional; details: HOP-62, 48 h; outline: as §1
[6] = system: UACC-62; assay: Growth inhibition of human UACC62 cells after 48 hrs by SRB assay; type: functional; details: UACC-62, 48 h; outline: as §1
[7] = system: SF-295; assay: Growth inhibition of human SF295 cells after 48 hrs by SRB assay; type: functional; details: SF-295, 48 h; outline: as §1
[8] = system: COLO 205; assay: Growth inhibition of human COLO205 cells after 48 hrs by SRB assay; type: functional; details: COLO 205, 48 h; outline: as §1
[9] = system: SF-539; assay: Growth inhibition of human SF539 cells after 48 hrs by SRB assay; type: functional; details: SF-539, 48 h; outline: as §1
[10] = system: OVCAR-4; assay: Growth inhibition of human OVCAR4 cells after 48 hrs by SRB assay; type: functional; details: OVCAR-4, 48 h; outline: as §1
[11] = system: OVCAR-8; assay: Growth inhibition of human OVCAR8 cells after 48 hrs by SRB assay; type: functional; details: OVCAR-8, 48 h; outline: as §1
[12] = system: T47D; assay: Growth inhibition of human T47D cells after 48 hrs by SRB assay; type: functional; outline: as §1
[13] = system: SK-MEL-28; assay: Growth inhibition of human SK-MEL-28 cells after 48 hrs by SRB assay; type: functional; details: SK-MEL-28, 48 h; outline: as §1
[14] = system: MOLT-4; assay: Growth inhibition of human MOLT4 cells after 48 hrs by SRB assay; type: functional; details: MOLT-4, 48 h; outline: as §1
[15] = system: SF-268; assay: Growth inhibition of human SF268 cells after 48 hrs by SRB assay; type: functional; details: SF-268, 48 h; outline: as §1
[16] = system: DU-145; assay: Growth inhibition of human DU145 cells after 48 hrs by SRB assay; type: functional; details: DU-145, 48 h; outline: as §1
[17] = system: HCT-15; assay: Growth inhibition of human HCT15 cells after 48 hrs by SRB assay; type: functional; details: HCT-15, 48 h; outline: as §1
[18] = system: HCT-116; assay: Growth inhibition of human HCT116 cells after 48 hrs by SRB assay; type: functional; details: HCT-116, 48 h; outline: as §1
[19] = Growth inhibition of human […] cells after 48 hrs by SRB assay; type: functional; outline: as §1
[20] = system: PC-3; assay: Growth inhibition of human PC3 cells after 48 hrs by SRB assay; type: functional; details: PC-3, 48 h; outline: as §1
[21] = system: M14; assay: Growth inhibition of human M14 cells after 48 hrs by SRB assay; type: functional; details: M14, 48 h; outline: as §1
[22] = system: SW-620; assay: Growth inhibition of human SW620 cells after 48 hrs by SRB assay; type: functional; details: SW-620, 48 h; outline: as §1
[23] = system: MCF7; assay: Growth inhibition of human MCF7 cells after 48 hrs by SRB assay; type: functional; details: MCF7, 48 h; outline: as §1
[24] = system: SK-OV-3; assay: Growth inhibition of human SKOV3 cells after 48 hrs by SRB assay; type: functional; details: SK-OV-3, 48 h; outline: as §1
[25] = system: TK-10; assay: Growth inhibition of human TK10 cells after 48 hrs by SRB assay; type: functional; details: TK-10, 48 h; outline: as §1
[26] = system: Malme-3M; assay: Growth inhibition of human MALME-3M cells after 48 hrs by SRB assay; type: functional; outline: as §1
[27] = system: U-251; assay: Growth inhibition of human U251 cells after 48 hrs by SRB assay; type: functional; details: U-251, 48 h; outline: as §1
[28] = system: NCI-H460; assay: Cytotoxicity against human NCI-H460 cells after 72 hrs by SRB assay; type: functional, cell-based; details: NCI-H460, 72 h
Outline: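 NCI-H460 (ATCC) cells seeded in 96-well plates in growth medium. Scalar drug concentrations added 24 h after plating, then 72 h exposure. Surviving cells stained with sulforhodamine B, OD read at 570 nm. IC50 (50% growth inhibition) fitted from dose–response curves. Mean ± SE of at least three independent experiments.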

[29] = system: CAKI-1; assay: Growth inhibition of human Caki1 cells after 48 hrs by SRB assay; type: functional; details: CAKI-1, 48 h; outline: as §1
[30] = system: UO-31; assay: Growth inhibition of human UO31 cells after 48 hrs by SRB assay; type: functional; details: UO-31, 48 h; outline: as §1
[31] = system: NCI-H522; assay: Growth inhibition of human NCI-H522 cells after 48 hrs by SRB assay; type: functional; details: NCI-H522, 48 h; outline: as §1
[32] = system: K562; assay: Growth inhibition of human K562 cells after 48 hrs by SRB assay; type: functional; details: K562, 48 h; outline: as §1
[33] = system: SK-MEL-2; assay: Growth inhibition of human SK-MEL-2 cells after 48 hrs by SRB assay; type: functional; details: SK-MEL-2, 48 h; outline: as §1
[34] = system: CCRF-CEM; assay: Growth inhibition of human CCRF-CEM cells after 48 hrs by SRB assay; type: functional; outline: as §1
[35] = system: SK-MEL-5; assay: Growth inhibition of human SK-MEL-5 cells after 48 hrs by SRB assay; type: functional; details: SK-MEL-5, 48 h; outline: as §1
[36] = system: BT-549; assay: Growth inhibition of human BT549 cells after 48 hrs by SRB assay; type: functional; details: BT-549, 48 h; outline: as §1
[37] = system: HT-29; assay: Growth inhibition of human HT-29 cells after 48 hrs by SRB assay; type: functional; details: HT-29, 48 h; outline: as §1

With COc1cc(C2=NNC(c3ccc(N(C)C)cc3)C2)cc(OC)c1OC (stereo unspecified) the GI50 [1] was 12.6 µM, the TGI ([1]; read-out: pTGI (converted)) was > 100 µM and the GI50 [2] was 251 nM. For the same molecule, the TGI ([2]; read-out: pTGI (converted)) was 7.94 µM, the GI50 [3] was 1000 nM and the TGI ([3]; read-out: pTGI (converted)) was > 100 µM. For the same molecule, the GI50 [4] was 1000 nM, the GI50 [5] was 1260 nM and the TGI ([5]; read-out: pTGI (converted)) was > 100 µM. The GI50 [6] was 3.98 µM, the TGI ([6]; read-out: pTGI (converted)) was > 100 µM and the GI50 [7] was 251 nM. For the same molecule, the TGI ([7]; read-out: pTGI (converted)) was 794 nM, the GI50 [8] was 2510 nM and the TGI ([8]; read-out: pTGI (converted)) was 12.6 µM. It also gave a GI50 [9] of 501 nM, a TGI ([9]; read-out: pTGI (converted)) of 3.16 µM and a GI50 [10] of 15.8 µM. For the same molecule, the TGI ([10]; read-out: pTGI (converted)) was > 100 µM, the GI50 [11] was 3.98 µM and the TGI ([11]; read-out: pTGI (converted)) was > 100 µM. The GI50 [12] was 20 µM, the TGI ([12]; read-out: pTGI (converted)) was > 100 µM and the GI50 [13] was 15.8 µM. The TGI ([13]; read-out: pTGI (converted)) was > 100 µM, the GI50 [14] was 3.16 µM and the TGI ([14]; read-out: pTGI (converted)) was 12.6 µM. The GI50 [15] was 2000 nM, the TGI ([15]; read-out: pTGI (converted)) was > 100 µM and the GI50 [16] was 2000 nM. For the same molecule, the TGI ([16]; read-out: pTGI (converted)) was 5.01 µM, the GI50 [17] was 2510 nM and the TGI ([17]; read-out: pTGI (converted)) was > 100 µM. The GI50 [18] was 2000 nM, the TGI ([18]; read-out: pTGI (converted)) was 20 µM and the GI50 [19] was 1580 nM. The TGI ([19]; read-out: pTGI (converted)) was 12.6 µM, the GI50 [20] was 794 nM and the TGI ([20]; read-out: pTGI (converted)) was > 100 µM. The GI50 [21] was 2510 nM, the GI50 [22] was 398 nM and the TGI ([22]; read-out: pTGI (converted)) was > 100 µM. The GI50 [23] was 398 nM, the TGI ([23]; read-out: pTGI (converted)) was > 100 µM and the GI50 [24] was 3.98 µM. The TGI ([24]; read-out: pTGI (converted)) was > 100 µM, the GI50 [25] was 10 µM and the TGI ([25]; read-out: pTGI (converted)) was > 100 µM. For the same molecule, the GI50 [26] was 7.94 µM, the TGI ([26]; read-out: pTGI (converted)) was > 100 µM and the GI50 [27] was 631 nM. The TGI ([27]; read-out: pTGI (converted)) was > 100 µM, the IC50 [28] was 1100 nM and the GI50 [29] was 2510 nM. The TGI ([29]; read-out: pTGI (converted)) was > 100 µM, the GI50 [30] was 5.01 µM and the TGI ([30]; read-out: pTGI (converted)) was 50.1 µM. It also gave a GI50 [31] of 2000 nM, a TGI ([31]; read-out: pTGI (converted)) of 6.31 µM and a GI50 [32] of 398 nM. For the same molecule, the TGI ([32]; read-out: pTGI (converted)) was 79.4 µM, the GI50 [33] was 3.16 µM and the TGI ([33]; read-out: pTGI (converted)) was 31.6 µM. It also gave a GI50 [34] of 1580 nM, a TGI ([34]; read-out: pTGI (converted)) of 6.31 µM and a GI50 [35] of 2000 nM. It also gave a TGI ([35]; read-out: pTGI (converted)) of 6.31 µM, a GI50 [36] of 794 nM and a TGI ([36]; read-out: pTGI (converted)) of 10 µM. For the same molecule, the GI50 [37] was 631 nM and the TGI ([37]; read-out: pTGI (converted)) was > 100 µM.
